{"source": "ChEMBL document CHEMBL4382192", "about": "“Discovery of a potent dual ALK and EGFR T790M inhibitor” (Eur J Med Chem, 2017)", "key": {"[1]": {"assay": "Metabolic stability in rat liver microsomes assessed as parent compound remaining at 1 uM after 30 mins in presence of NADPH by LC/MS/MS analysis", "type": "ADME, Microsome", "details": "read-out: Stability", "how_it_was_run": "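Compound at 1 μM final with 0.5 mg/mL microsomal protein in 100 mM phosphate buffer pH 7.4 at 37 °C, started by adding an NADPH-regenerating system. Reactions were quenched with cold acetonitrile at 0 and 30 min and spun down. Supernatant was analysed by LC-MS/MS. The 0-min sample, quenched before NADPH addition, was set as 100%, and percent parent remaining came from peak areas.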"}, "[2]": {"biological_target": "Activin receptor type-1-like (Homo sapiens) (UniProt P37023)", "assay": "Binding affinity to wild-type human ACVRL1 (L164 to Q503 residues) expressed in bacterial expression system assessed as residual binding level at 1 uM by Kinomescan method relative to control"}, "[3]": {"biological_target": "Calcium/calmodulin-dependent protein kinase type 1 (Homo sapiens) (UniProt Q14012)", "assay": "Binding affinity to wild-type human full length CAMK1 (M1 to L370 residues) expressed in bacterial expression system assessed as residual binding level at 1 uM by Kinomescan method relative to control"}, "[4]": {"biological_target": "Calcium/calmodulin-dependent protein kinase type 1B (Homo sapiens) (UniProt Q6P2M8)", "assay": "Binding affinity to wild-type human partial length CAMK1B (W9 to A311 residues) expressed in mammalian expression system assessed as residual binding level at 1 uM by Kinomescan method relative to control"}, "[5]": {"biological_target": "Calcium/calmodulin-dependent protein kinase type II subunit beta (Homo sapiens) (UniProt Q13554)", "sequence (Q13554 whole entry, the tested form may be a part)": "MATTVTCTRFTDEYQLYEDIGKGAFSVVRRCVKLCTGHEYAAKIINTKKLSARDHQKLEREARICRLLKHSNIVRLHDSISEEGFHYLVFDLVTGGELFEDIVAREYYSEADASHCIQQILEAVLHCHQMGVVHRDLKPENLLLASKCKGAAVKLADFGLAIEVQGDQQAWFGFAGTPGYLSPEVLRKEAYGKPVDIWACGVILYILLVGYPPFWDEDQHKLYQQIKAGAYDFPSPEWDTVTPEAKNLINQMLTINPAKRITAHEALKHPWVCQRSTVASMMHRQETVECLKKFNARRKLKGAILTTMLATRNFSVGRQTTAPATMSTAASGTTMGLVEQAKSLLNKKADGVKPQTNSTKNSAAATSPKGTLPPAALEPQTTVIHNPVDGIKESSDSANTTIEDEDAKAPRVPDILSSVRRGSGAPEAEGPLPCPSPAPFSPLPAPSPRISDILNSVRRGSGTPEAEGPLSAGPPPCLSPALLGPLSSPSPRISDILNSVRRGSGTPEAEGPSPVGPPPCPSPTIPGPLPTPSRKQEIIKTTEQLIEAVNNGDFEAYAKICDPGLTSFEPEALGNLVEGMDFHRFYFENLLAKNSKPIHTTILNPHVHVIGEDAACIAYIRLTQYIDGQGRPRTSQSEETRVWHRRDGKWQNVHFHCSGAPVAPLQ", "assay": "Binding affinity to wild-type human partial length CAMK2B (M1 to Q380 residues) expressed in bacterial expression system assessed as residual binding level at 1 uM by Kinomescan method relative to control"}, "[6]": {"biological_target": "Calcium/calmodulin-dependent protein kinase type II subunit delta (Homo sapiens) (UniProt Q13557)", "sequence (Q13557 whole entry, the tested form may be a part)": "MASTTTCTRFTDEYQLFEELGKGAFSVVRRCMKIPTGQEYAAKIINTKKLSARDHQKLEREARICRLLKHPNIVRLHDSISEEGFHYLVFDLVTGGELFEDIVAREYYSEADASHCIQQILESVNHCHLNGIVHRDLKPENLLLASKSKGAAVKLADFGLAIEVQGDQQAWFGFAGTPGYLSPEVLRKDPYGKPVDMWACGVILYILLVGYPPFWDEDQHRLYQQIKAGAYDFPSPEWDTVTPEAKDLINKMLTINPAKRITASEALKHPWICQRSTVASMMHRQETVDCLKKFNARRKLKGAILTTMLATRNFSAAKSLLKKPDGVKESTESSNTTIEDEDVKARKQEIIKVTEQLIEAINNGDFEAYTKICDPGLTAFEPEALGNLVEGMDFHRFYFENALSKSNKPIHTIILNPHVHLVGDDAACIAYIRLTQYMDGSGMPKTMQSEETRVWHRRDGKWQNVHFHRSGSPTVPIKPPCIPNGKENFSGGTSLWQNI", "assay": "Binding affinity to wild-type human partial length CAMK2D (M1 to E329 residues) expressed in bacterial expression system assessed as residual binding level at 1 uM by Kinomescan method relative to control"}, "[7]": {"biological_target": "Serine/threonine-protein kinase DCLK2 (Homo sapiens) (UniProt Q8N568)", "sequence (Q8N568 whole entry, the tested form may be a part)": "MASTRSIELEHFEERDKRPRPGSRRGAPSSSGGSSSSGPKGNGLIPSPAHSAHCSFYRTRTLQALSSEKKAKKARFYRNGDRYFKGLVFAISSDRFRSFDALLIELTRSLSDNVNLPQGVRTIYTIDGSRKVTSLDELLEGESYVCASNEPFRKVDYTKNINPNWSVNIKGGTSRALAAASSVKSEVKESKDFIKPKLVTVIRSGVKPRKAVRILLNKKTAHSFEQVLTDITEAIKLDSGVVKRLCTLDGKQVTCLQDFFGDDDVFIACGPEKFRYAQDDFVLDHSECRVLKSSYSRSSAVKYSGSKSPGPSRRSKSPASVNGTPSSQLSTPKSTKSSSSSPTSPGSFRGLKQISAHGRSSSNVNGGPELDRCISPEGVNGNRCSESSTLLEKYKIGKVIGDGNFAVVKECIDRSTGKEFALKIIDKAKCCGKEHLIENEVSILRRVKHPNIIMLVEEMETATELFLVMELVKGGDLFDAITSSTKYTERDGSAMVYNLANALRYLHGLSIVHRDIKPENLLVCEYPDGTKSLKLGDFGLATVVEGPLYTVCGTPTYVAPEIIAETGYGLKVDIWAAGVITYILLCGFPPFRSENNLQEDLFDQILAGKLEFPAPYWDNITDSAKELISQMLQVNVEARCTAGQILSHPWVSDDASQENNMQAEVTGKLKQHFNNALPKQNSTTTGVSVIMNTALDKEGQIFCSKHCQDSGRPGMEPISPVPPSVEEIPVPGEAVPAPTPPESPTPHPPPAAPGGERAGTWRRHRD", "assay": "Binding affinity to wild-type human partial length DCAMKL2 (K273 to V664 residues) expressed in bacterial expression system assessed as residual binding level at 1 uM by Kinomescan method relative to control"}, "[8]": {"biological_target": "Serine/threonine-protein kinase MRCK gamma (Homo sapiens) (UniProt Q6DT37)", "sequence (Q6DT37 whole entry, the tested form may be a part)": "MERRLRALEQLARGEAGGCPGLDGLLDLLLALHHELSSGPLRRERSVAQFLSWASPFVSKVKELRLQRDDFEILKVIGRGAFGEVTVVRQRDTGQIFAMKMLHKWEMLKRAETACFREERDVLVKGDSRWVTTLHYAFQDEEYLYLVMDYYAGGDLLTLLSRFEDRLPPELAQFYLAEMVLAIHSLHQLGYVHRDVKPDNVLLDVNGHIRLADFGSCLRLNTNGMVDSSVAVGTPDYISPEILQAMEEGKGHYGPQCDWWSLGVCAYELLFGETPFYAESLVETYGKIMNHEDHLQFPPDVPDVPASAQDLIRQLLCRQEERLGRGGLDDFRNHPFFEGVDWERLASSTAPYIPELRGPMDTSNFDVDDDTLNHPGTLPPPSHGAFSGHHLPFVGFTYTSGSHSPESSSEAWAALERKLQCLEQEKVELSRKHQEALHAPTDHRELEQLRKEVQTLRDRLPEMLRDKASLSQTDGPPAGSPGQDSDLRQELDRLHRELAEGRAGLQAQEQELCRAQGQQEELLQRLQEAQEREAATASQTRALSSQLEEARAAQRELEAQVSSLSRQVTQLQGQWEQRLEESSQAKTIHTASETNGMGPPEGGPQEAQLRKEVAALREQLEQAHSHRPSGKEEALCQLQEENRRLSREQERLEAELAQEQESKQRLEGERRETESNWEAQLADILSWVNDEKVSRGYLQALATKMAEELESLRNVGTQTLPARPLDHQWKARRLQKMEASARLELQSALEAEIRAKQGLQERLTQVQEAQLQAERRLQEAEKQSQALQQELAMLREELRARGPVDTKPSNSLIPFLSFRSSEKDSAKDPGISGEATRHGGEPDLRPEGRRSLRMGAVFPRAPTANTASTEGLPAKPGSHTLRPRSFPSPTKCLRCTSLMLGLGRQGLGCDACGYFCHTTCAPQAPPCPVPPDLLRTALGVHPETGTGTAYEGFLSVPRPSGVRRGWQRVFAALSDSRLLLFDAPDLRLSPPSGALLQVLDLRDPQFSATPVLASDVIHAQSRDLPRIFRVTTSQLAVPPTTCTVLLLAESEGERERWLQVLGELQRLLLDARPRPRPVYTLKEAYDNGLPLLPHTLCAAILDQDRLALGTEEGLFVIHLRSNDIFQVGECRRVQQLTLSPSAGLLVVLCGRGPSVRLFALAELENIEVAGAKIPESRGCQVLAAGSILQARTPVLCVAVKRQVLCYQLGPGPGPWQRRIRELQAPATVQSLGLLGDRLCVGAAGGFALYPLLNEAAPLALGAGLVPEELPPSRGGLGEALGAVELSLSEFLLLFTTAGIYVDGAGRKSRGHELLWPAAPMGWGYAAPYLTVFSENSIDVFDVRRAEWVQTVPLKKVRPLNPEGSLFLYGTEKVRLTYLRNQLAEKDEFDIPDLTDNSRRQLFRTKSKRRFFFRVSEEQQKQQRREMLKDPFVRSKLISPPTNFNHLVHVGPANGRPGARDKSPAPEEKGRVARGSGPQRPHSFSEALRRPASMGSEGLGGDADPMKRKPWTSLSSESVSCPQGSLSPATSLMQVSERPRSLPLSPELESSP", "assay": "Binding affinity to wild-type human partial length DMPK2 (S46 to S408 residues) expressed in bacterial expression system assessed as residual binding level at 1 uM by Kinomescan method relative to control"}, "[9]": {"biological_target": "Inhibitor of nuclear factor kappa-B kinase subunit epsilon (Homo sapiens) (UniProt Q14164)", "assay": "Binding affinity to wild-type human full length IKK-epsilon (M1 to V716 residues) expressed in mammalian expression system assessed as residual binding level at 1 uM by Kinomescan method relative to control", "how_it_was_run": "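Single-point kinome-wide KINOMEscan binding panel, test compound at 1 μM, run by the provider's standard protocol.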"}, "[10]": {"system": "Mast/stem cell growth factor receptor Kit (Homo sapiens), P10721 [A829P]", "assay": "Binding affinity to human partial length KIT A829P mutant (I571 to D952 residues) expressed in mammalian expression system assessed as residual binding level at 1 uM by Kinomescan method relative to control", "how_it_was_run": "(§1)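 Kinome-wide selectivity panel run by the KINOMEscan method, with the test compound at a single concentration of 1 μM. Wild-type and mutant kinases were profiled in the same screen.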"}, "[11]": {"biological_target": "Mitogen-activated protein kinase kinase kinase kinase 2 (Homo sapiens) (UniProt Q12851)", "assay": "Binding affinity to wild-type human partial length MAP4K2 (M1 to G318 residues) expressed in mammalian expression system assessed as residual binding level at 1 uM by Kinomescan method relative to control"}, "[12]": {"biological_target": "Mitogen-activated protein kinase kinase kinase 9 (Homo sapiens) (UniProt P80192)", "assay": "Binding affinity to wild-type human partial length MLK1 (V88 to W426 residues) expressed in bacterial expression system assessed as residual binding level at 1 uM by Kinomescan method relative to control"}, "[13]": {"biological_target": "Platelet-derived growth factor receptor alpha (Homo sapiens) (UniProt P16234)", "sequence (P16234 whole entry, the tested form may be a part)": "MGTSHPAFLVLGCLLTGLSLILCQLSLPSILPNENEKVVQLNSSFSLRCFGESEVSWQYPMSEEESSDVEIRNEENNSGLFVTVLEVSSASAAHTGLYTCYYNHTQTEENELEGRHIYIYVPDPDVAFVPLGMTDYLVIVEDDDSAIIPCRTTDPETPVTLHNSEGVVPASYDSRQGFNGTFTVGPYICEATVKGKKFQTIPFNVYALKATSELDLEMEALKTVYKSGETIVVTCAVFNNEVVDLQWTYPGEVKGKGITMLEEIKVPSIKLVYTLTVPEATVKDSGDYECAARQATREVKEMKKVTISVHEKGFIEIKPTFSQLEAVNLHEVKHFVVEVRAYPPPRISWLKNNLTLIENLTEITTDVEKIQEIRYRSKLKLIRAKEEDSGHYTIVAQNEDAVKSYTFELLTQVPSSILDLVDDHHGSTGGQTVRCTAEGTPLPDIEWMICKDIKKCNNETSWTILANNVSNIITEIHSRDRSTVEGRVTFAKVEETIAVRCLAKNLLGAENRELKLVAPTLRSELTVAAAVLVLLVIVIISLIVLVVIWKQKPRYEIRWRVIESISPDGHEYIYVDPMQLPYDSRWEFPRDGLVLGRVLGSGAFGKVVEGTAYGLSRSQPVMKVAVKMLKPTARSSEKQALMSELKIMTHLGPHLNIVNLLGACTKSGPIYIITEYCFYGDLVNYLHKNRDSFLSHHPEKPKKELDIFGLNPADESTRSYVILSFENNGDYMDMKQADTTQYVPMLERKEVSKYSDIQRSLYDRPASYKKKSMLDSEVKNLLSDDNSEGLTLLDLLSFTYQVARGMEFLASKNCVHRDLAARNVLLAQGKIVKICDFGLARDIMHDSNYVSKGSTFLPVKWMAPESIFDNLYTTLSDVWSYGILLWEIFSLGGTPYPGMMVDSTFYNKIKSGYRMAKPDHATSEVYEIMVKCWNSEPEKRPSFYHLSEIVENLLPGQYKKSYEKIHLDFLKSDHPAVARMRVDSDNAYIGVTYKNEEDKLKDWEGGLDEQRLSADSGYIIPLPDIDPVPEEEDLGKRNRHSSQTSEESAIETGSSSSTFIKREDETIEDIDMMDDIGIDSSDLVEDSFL", "assay": "Binding affinity to wild-type human partial length PDGFRA (V575 to D1002 residues) expressed in mammalian expression system assessed as residual binding level at 1 uM by Kinomescan method relative to control"}, "[14]": {"biological_target": "Cyclin-dependent kinase 2 homolog (Plasmodium falciparum (isolate 3D7)) (UniProt P61075)", "sequence (P61075 whole entry, the tested form may be a part)": "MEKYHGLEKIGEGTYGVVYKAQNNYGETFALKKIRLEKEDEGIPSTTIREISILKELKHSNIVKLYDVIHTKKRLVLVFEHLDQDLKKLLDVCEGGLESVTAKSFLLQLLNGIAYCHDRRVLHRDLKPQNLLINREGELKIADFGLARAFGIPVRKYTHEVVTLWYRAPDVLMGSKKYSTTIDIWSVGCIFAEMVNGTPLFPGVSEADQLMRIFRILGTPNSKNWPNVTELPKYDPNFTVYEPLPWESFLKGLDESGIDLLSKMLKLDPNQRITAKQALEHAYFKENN", "assay": "Binding affinity to wild-type Plasmodium falciparum full length PK5 (M1 to N288 residues) expressed in mammalian expression system assessed as residual binding level at 1 uM by Kinomescan method relative to control", "how_it_was_run": "as §1"}, "[15]": {"biological_target": "Phosphorylase b kinase gamma catalytic chain, liver/testis isoform (Homo sapiens) (UniProt P15735)", "assay": "Binding affinity to wild-type human partial length PHKG2 (M1 to W300 residues) expressed in bacterial expression system assessed as residual binding level at 1 uM by Kinomescan method relative to control"}, "[16]": {"system": "Phosphatidylinositol 4,5-bisphosphate 3-kinase catalytic subunit alpha isoform (Homo sapiens), P42336 [M1043I]", "assay": "Binding affinity to human partial length PIK3CA M1043I mutant (R108 to N1068 residues) expressed in mammalian expression system assessed as residual binding level at 1 uM by Kinomescan method relative to control"}, "[17]": {"biological_target": "Phosphatidylinositol 4,5-bisphosphate 3-kinase catalytic subunit beta isoform (Homo sapiens) (UniProt P42338)", "assay": "Binding affinity to wild-type human partial length PIK3CB (P118 to S1070 residues) expressed in mammalian expression system assessed as residual binding level at 1 uM by Kinomescan method relative to control"}, "[18]": {"biological_target": "Phosphatidylinositol 5-phosphate 4-kinase type-2 gamma (Homo sapiens) (UniProt Q8TBX8)", "assay": "Binding affinity to wild-type human partial length PIP5K2C (M1 to A421 residues) expressed in mammalian expression system assessed as residual binding level at 1 uM by Kinomescan method relative to control"}, "[19]": {"system": "Proto-oncogene tyrosine-protein kinase receptor Ret (Homo sapiens), P07949 [M918T]", "assay": "Binding affinity to human partial length RET M918T mutant (E713 to D1014 residues) expressed in bacterial expression system assessed as residual binding level at 1 uM by Kinomescan method relative to control", "how_it_was_run": "as §1"}, "[20]": {"biological_target": "Rho-associated protein kinase 2 (Homo sapiens) (UniProt O75116)", "assay": "Binding affinity to wild-type human partial length ROCK2 (M1 to T431 residues) expressed in mammalian expression system assessed as residual binding level at 1 uM by Kinomescan method relative to control"}, "[21]": {"biological_target": "Testis-specific serine/threonine-protein kinase 3 (Homo sapiens) (UniProt Q96PN8)", "assay": "Binding affinity to wild-type human full length TSSK3 (M1 to T268 residues) expressed in mammalian expression system assessed as residual binding level at 1 uM by Kinomescan method relative to control"}, "[22]": {"biological_target": "Serine/threonine-protein kinase WNK2 (Homo sapiens) (UniProt Q9Y3S1)", "assay": "Binding affinity to wild-type human partial length WNK2 (V47 to D482 residues) expressed in mammalian expression system assessed as residual binding level at 1 uM by Kinomescan method relative to control"}}}
{"smiles": "C=CC(=O)Nc1cc(Nc2ncc(Cl)c(Nc3ccccc3S(=O)(=O)C(C)C)n2)c(OC)cc1N(C)CCN(C)C", "values": [{"measurement": "remaining at 0.5 h, 1 µM", "setting": "[1]", "value": 11, "unit": "%"}, {"measurement": "Activity", "setting": "[2]", "value": 30, "unit": "%"}, {"measurement": "Activity", "setting": "[3]", "value": 40, "unit": "%"}, {"measurement": "Activity", "setting": "[4]", "value": 15, "unit": "%"}, {"measurement": "Activity", "setting": "[5]", "value": 48, "unit": "%"}, {"measurement": "Activity", "setting": "[6]", "value": 41, "unit": "%"}, {"measurement": "Activity", "setting": "[7]", "value": 14, "unit": "%"}, {"measurement": "Activity", "setting": "[8]", "value": 91, "unit": "%"}, {"measurement": "Activity", "setting": "[9]", "value": 21, "unit": "%"}, {"measurement": "Activity", "setting": "[10]", "value": 45, "unit": "%"}, {"measurement": "Activity", "setting": "[11]", "value": 77, "unit": "%"}, {"measurement": "Activity", "setting": "[12]", "value": 39, "unit": "%"}, {"measurement": "Activity", "setting": "[13]", "value": 83, "unit": "%"}, {"measurement": "Activity", "setting": "[14]", "value": 91, "unit": "%"}, {"measurement": "Activity", "setting": "[15]", "value": 10, "unit": "%"}, {"measurement": "Activity", "setting": "[16]", "value": 84, "unit": "%"}, {"measurement": "Activity", "setting": "[17]", "value": 100, "unit": "%"}, {"measurement": "Activity", "setting": "[18]", "value": 90, "unit": "%"}, {"measurement": "Activity", "setting": "[19]", "value": 9.7, "unit": "%"}, {"measurement": "Activity", "setting": "[20]", "value": 96, "unit": "%"}, {"measurement": "Activity", "setting": "[21]", "value": 46, "unit": "%"}, {"measurement": "Activity", "setting": "[22]", "value": 66, "unit": "%"}]}
